From PubChem
APP 5'UTR act – activators of APP 5'UTR luciferase reporter, primary screen, SH-SY5Y cells; SH-SY5Y APP 5'UTR luciferase reporter, luminescence; zero percent = DMSO vehicle wells; activation, % at 2 µM; actives 1% (n = 190,000); AID 1276, 2008;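 active means activation above a set limit, based on mean plus 3 SD of controls, cut at about 140% in these data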
NF-kB neuron act – activators of NF-kB expression in neurons, primary screen, cell-based, HTS; human neuronal cells, NF-kB reporter expression; stronger effect = higher value; fold change at 12.5 µM; actives 1.6% (n = 190,000); AID 1239, 2008; in the data active means fold change above about 3.3
FLuc stim CS – FLuc activators, initial screening, artefact control for FLuc-dependent activation tests, biochemical, ATPlite luminescence; Luciferin 4-monooxygenase (Photinus pyralis), P08659; ATPlite luciferase biochemical, 10 min; 0 = ATP-free wells, 1 = DMSO control; activation factor at 10 µM; 200,000 tested, under 10 active; AID 1027, 2008;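 active means luciferase activation factor, scaled between plate controls, of at least 2 with compound at 10 µM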
Target sequence (P08659 whole entry, looked up): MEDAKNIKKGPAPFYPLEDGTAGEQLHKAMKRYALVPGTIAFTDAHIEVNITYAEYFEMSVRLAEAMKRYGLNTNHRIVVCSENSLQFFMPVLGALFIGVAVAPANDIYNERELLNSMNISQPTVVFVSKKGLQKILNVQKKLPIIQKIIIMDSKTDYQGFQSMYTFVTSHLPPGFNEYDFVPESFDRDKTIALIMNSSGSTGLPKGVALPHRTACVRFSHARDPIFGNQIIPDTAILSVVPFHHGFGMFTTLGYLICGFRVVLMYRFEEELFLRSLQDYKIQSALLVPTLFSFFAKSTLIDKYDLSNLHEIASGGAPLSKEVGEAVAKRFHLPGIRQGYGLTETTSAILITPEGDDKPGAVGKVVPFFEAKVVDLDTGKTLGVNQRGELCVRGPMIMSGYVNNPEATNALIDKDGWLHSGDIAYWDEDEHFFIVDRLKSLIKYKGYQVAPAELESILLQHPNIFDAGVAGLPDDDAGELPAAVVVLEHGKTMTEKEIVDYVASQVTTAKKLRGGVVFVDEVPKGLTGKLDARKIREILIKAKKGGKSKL
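Material: luciferase plus luciferin reagent, cell-free. Medium: PBS buffer for ATP. Also added: ATP substrate, dispensed from a 10.24 µM working solution in PBS. Doses: test compounds dosed from 2 mM stocks in 100% DMSO. Incubation: 10 min post-reagent at room temperature. Technique: light output (luminescence). Read-out basis: luminescence gain marking luciferase activators.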
PPC-1+TRAIL kill – compounds killing PPC-1 cancer cells with TRAIL present, primary screen, TRAIL potentiator project, ATPLite luminescence, uHTS; cell killing (% activity), % at 4 µM or 5 µM; AID 1443, 2008; PPC-1 cells + TRAIL, ATPLite viability luminescence; actives 0.41% (n = 220,000);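 active means cell killing above 50% in the first pass at 4 µM, then a duplicate retest at 5 µM averaging 50% or more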;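 further: plate controls were cells with TRAIL plus DMSO for no effect and medium-only wells lacking cells for full effect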
TRAIL sens C8 – viability loss with TRAIL in NB7+C8 cells, primary screen, TRAIL sensitizer project, cell-based, ATPlite luminescence; inhibition (viability loss, TRAIL sensitization), % at 10 µM; actives 1% (n = 360,000);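 active means compounds causing at least 50% loss of cell viability in the single-dose screen, relative to plate controls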
FLuc inh counter – firefly luciferase enzyme inhibitors, primary screen, artefact control for luciferase-based inhibitor screens, biochemical, luminescence, ATPLite; Luciferin 4-monooxygenase (Photinus pyralis), P08659; 10 min; inhibition, % at 10 µM; actives 1.5% (n = 200,000);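 active means inhibition above about 50% when tested at 10 µM, limit read from the data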
Numbers without * were called inactive; x = not tested or not shown. Rows were chosen to be rich in hits. Some 2.2% of all compounds tested hit in one or more screens of this group.

SMILES	APP 5'UTR act	NF-kB neuron act	FLuc stim CS	PPC-1+TRAIL kill	TRAIL sens C8	FLuc inh counter
COc1cc(/C=C/C(=O)c2ccc(O)cc2)ccc1OCC#N	-15	3.7*	0.9	7	-29	11
c1ccc(OCc2cc(-c3ccccc3)no2)cc1	59	2	0.8	16	8	20
O=C(NCc1ccccc1)C(c1ccc(C(F)(F)F)cc1)N1CCN(CCN2CCOCC2)CC1 (stereo not given)	x	x	x	x	8	x
CCc1nc2ccc(C(=O)NCC3CCCCC3)cn2c1N(C)Cc1nccs1	x	x	x	x	-10	x
O=C(CSC(=S)N1CCCCC1)c1ccccc1	242*	3.3*	0.2	34	54*	76*
OC[C@@H]1CN(Cc2ccco2)C[C@H](n2cnc3c(Nc4ccccc4)ncnc32)O1	x	x	x	x	-3	x
O=C(CCl)N(c1ccc(Cl)cc1)c1c[nH]c2ccccc12	-18	1	1	34	89*	4
CCC(=O)NC(=S)Nc1ccc2oc(-c3ccc(OC)cc3)nc2c1	137*	1.8	1	7	14	1
CC1(C)CCCC2(C)C(OCCO)=CC(=O)C=C12 (stereo not given)	x	x	x	x	-10	x
CCOc1ccc(-c2cc(C(=O)N/N=C(\C)c3cccnc3)c3ccccc3n2)cc1	x	x	x	x	68*	x
CCCCc1ccc(-c2ccc(Br)cc2)nc1	125	6*	0.6	22	10	44
COc1cccc(C(NC(C)=O)c2nc(-c3cccc(C#N)c3)cs2)c1 (stereo not given)	x	x	x	x	-11	x
Cc1cccc(/C(N)=N/OC(=O)Cc2ccccc2)c1	46	1.8	0.9	13	2	12
CC1(C)CC(=O)c2sc(NC(=O)c3ccco3)nc2C1	38	1.4	0.3	33	49	74*
CCOc1ccc2nc(NC(=O)Nc3ccccc3)sc2c1	148*	2.5	0.9	-5	16	13
CC(C)c1ccc(NC(=O)C2Cc3c(-c4ccc(Cl)cc4)ccnc3O2)cc1 (stereo not given)	x	x	x	x	14	x
Brc1ccc2nc(N3CCN(c4ccccc4)CC3)sc2c1	132	2	0.9	25	-4	8
O=c1c2[nH]c3ccccc3c2ncn1C1CCCCC1	40	1.8	0.7	16	69*	32
O=C(NC1CCCC1)C1C(c2ccc(C(F)(F)F)cc2)=Nc2ccccc2N1C(=O)c1cc2ccccc2[nH]1 (stereo not given)	x	x	x	x	1	x
CCCS(=O)(=O)NC(=O)C1(C)CCCN(C(=O)c2ccc(F)cc2Cl)C1 (stereo not given)	x	x	x	x	3	x
CC(C)(C)NS(=O)(=O)c1ccc(OCC(=O)NCC2CCCO2)cc1 (stereo not given)	x	x	x	x	-14	x
CCc1nnc(NC(=O)c2sc3nc4c(cc3c2N)CCCCC4)s1	70	3.4*	0.3	49	36	68*
COc1ccc(CC(N)c2csc(NC(=O)Nc3ccccc3-c3ccccc3)n2)cc1 (stereo not given)	x	x	x	x	39	x
C/C(=N\NC(=O)c1ccoc1C)c1cccnc1	152*	12*	0.9	-1	27	13
Clc1cccc(Cc2c(C3CCCCC3)nc3c4ccccc4ccn23)c1	x	x	x	x	1	x
SMILES	APP 5'UTR act	NF-kB neuron act	FLuc stim CS	PPC-1+TRAIL kill	TRAIL sens C8	FLuc inh counter
COc1ccc(-c2nc3ccc(C)cn3c2Cc2ccsc2)cc1OC	x	x	x	x	20	x
O=C(CC(=O)c1cc(Cl)ccc1O)c1ccccc1	58	2	1	11	26	-1
CS(=O)(=O)N1N=C(c2cccs2)CC1c1ccccc1 (stereo not given)	x	x	x	11	-6	x
Oc1cc2ccccc2cc1-c1n[nH]c(=S)o1	-3	1	1	14	16	-2
O=C(O)c1ncc(-c2ccccc2)cn1	5	0.98	1	0	-2	-4
O=C(Cn1cnc([N+](=O)[O-])c1)Nc1ccc(Cl)cc1Cl	x	x	x	x	-5	x
COc1ccc2c(CC(=O)N3CCc4ccccc43)coc2c1	142*	4.9*	0.6	31	20	42
O=C(COc1ccc(Cl)cc1)Nc1ncc([N+](=O)[O-])s1	116	2.1	0.4	36	32	59*
O=C(CCl)N(CCCNC(=O)C(F)(F)F)c1ccc([N+](=O)[O-])cc1	x	x	x	21	95*	x
Cc1occc1C(=O)NN=C1C2CC3CC(C2)CC1C3	154*	2.5	1	33	5	-5
O=c1c2oc3ccccc3c2ncn1Cc1ccccc1F	4	3.5*	1	10	17	-4
CC(C)(C)OC(=O)NCc1ccc(NC(=O)c2nc[nH]c2C(=O)NCCCCCCNC(=O)c2[nH]cnc2C(=O)Nc2ccc(CNC(=O)OC(C)(C)C)cc2)cc1	x	x	x	x	36	x
Cc1ccnc(NC(=O)CNC(=O)c2ccc3c(c2)OCO3)c1	x	x	x	x	-2	x
O=C(NCc1cc(Cl)cc(Cl)c1)c1csc([C@@H]2C[C@H](O)[C@@H](CO)O2)n1	x	x	x	x	-10	x
Cc1ccc(S(=O)(=O)N2[C@@H](CCO)OC[C@H]2C(C)C)cc1	x	x	x	x	11	x
C#Cc1cccc(Nc2nc(NCc3ccccc3)nc3ccsc23)c1	x	x	x	x	48	x
CCOc1ccc2nc(NC(=O)Cc3cccs3)sc2c1	47	2.2	0.9	6	1	9
O=C(Nc1ncc([N+](=O)[O-])s1)c1ccc2c(c1)OCO2	x	x	x	x	68*	x
CCCOC(=O)c1ccc(NC(=O)c2ccoc2C)cc1	115	3.5*	0.9	26	15	9
O=c1oc(-c2cccs2)nc2sc3c(c12)CCCCC3	77	x	0.3	-8	9	67*
C[n+]1c(-c2ccccc2)cc2c(=Cc3ccccc3)c3ccccc3n21	x	x	x	x	81*	x
N/C(=N\N=C\c1ccc(O)cc1)c1nonc1N	91	5.1*	0.5	6	18	51*
O=Cc1ccc(-c2nc3ccccc3s2)o1	143*	2.8	0.6	21	20	43
O=C(Nc1ccc([N+](=O)[O-])cc1Cl)c1cc(Cl)ccc1O	x	x	x	x	80*	x
CCOc1ccc2nc(NC(=O)COC)sc2c1	140*	4.9*	0.7	26	8	31
CC(C)NC(=O)C1(C)CSCC(=O)N1CCCN1CCOCC1 (stereo not given)	x	x	x	x	-2	x
CC1(Cc2ccccc2Cl)C(=O)Nc2c(Cl)ccc(Cl)c21 (stereo not given)	x	x	x	x	3	x
